# PfGluPho inh: PfG6PD enzyme inhibitors, primary screen, biochemical, fluorescence intensity, uHTS; inhibition, % at 20 µM; 350,000 tested, 0.78% active; glucose-6-phosphate dehydrogenase-6-phosphogluconolactonase (Plasmodium falciparum 3D7); AID 504690, 2011; PfGluPho enzyme, NADPH resazurin-diaphorase fluorescence;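 active = inhibition reaching at least a set limit at 20 µM in the primary screen, cut at about 59% in these data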;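 note: 0% = DMSO wells with substrate and 100% = DMSO wells lacking glucose-6-phosphate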
# HKDC1 inh: HKDC1 hexokinase inhibitors, primary screen, biochemical, fluorescence, uHTS; inhibition, % at 20 µM; recombinant HKDC1, G6PDH/diaphorase resazurin coupled fluorescence; 340,000 tested, 0.16% active; Q2TB90; AID 493160, 2011;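 active = inhibition above about 35% when tested at 20 µM, limit read from the data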;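 note: plate controls were DMSO wells with enzyme for no effect and DMSO wells lacking enzyme for full effect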
#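 System: Recombinant HKDC1 hexokinase | Amount: HKDC1 at 5 µg/mL | Reagent: Glucose with 1 mM ATP | Doses: Single 20 µM dose | Incubation: Reaction time 90 min, room temperature, protected from light | Signal: Coupled resazurin fluorescence, excitation 525 nm, emission 613 nm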
# TbHK1 inh: Trypanosoma brucei hexokinase 1 inhibitors, primary screen, biochemical, G6PDH-coupled NADH absorbance, MLSCN library; AID 1430, 2008; 220,000 tested, 0.11% active; inhibition, % at 10 µM; recombinant TbHK1, G6PDH-coupled NADH A340; hexokinase 1 [Trypanosoma brucei];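 active = inhibition of 50% or more in the single-dose primary screen; inactive = inhibition below 50%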
# G6PDH CS: L. mesenteroides G6PDH inhibitors, counter-screen for G6PDH-coupled screening assays, biochemical, Leuconostoc mesenteroides enzyme | Purified L. mesenteroides G6PDH, diaphorase/resazurin coupled fluorescence, 45 min | inhibition, % at 5 µM | glucose-6-phosphate dehydrogenase [Leuconostoc mesenteroides] | 200,000 tested, 0.12% active; in the data active = inhibition above about 50%
# Diaph inh CS: diaphorase inhibitors and chemical oxidizers, primary screen, counter-screen for diaphorase-coupled primary assays, biochemical, uHTS, resorufin fluorescence | 190,000 tested, 0.69% active | diaphorase resazurin-to-resorufin fluorescence, NADH, 16 min; bacterial (C. kluyveri) enzyme, not human | inhibition, % at 20 µM | AID 1217, 2008;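 active = primary screen inhibition at 20 µM above a set limit, cut at about 50% in these data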;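 note: plate controls were DMSO with full reaction for no effect and wells lacking NADH for full effect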
#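 controls = No-NADH positive control and DMSO neutral control | system = Clostridium kluyveri diaphorase enzyme | timing = reaction incubation of 16 min at room temperature | signal = resorufin fluorescence 544/590 nm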
# PfG6PD confirm: PfG6PD inhibitors, hit retest, confirmation, biochemical, fluorescence intensity, single concentration. shares compounds with PfGluPho inh. recombinant PfGluPho, NADPH-diaphorase-resazurin fluorescence. inhibition, % at 20 µM. 2,400 tested, 34% active. AID 504753, 2011;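 active = inhibition of at least 50% at 20 µM in any single replicate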;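 note: 0% = DMSO with substrate and 100% = DMSO lacking glucose-6-phosphate substrate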
# Diaphorase 10uM: diaphorase inhibitors and chemical oxidizers, confirmation, counter-screen for P. falciparum G6PD inhibitor project, biochemical, fluorescence intensity, 10 µM NADPH; inhibition, % at 20 µM; shares compounds with PfGluPho inh; 820 tested, 39% active; AID 504862, 2011; diaphorase-coupled resazurin reduction, NADPH 10 uM;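 active = average inhibition reaching 50% or more with the compound at 20 µM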;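 note: resorufin red fluorescence formed as diaphorase reduces resazurin using NADPH; 0% = DMSO with enzyme and 100% = DMSO without enzyme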
# Diaph ctr 30uM: diaphorase inhibitors and chemical oxidizers, confirmation, counter-screen for P. falciparum G6PD inhibitor project, biochemical, fluorescence intensity, 30 µM NADPH | AID 504863, 2011 | shares compounds with PfGluPho inh | Diaphorase/resazurin coupled assay, resorufin fluorescence | 820 tested, 29% active | inhibition, % at 20 µM;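 active = inhibition averaging 50% or more, tested at 20 µM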;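 note: 0% = DMSO with enzyme and 100% = DMSO wells lacking diaphorase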
# * = called active by the depositor; x = no result shown. Compounds with a hit are over-represented: about 1.2% of the library has one in this group of screens.
SMILES,PfGluPho inh,HKDC1 inh,TbHK1 inh,G6PDH CS,Diaph inh CS,PfG6PD confirm,Diaphorase 10uM,Diaph ctr 30uM
COc1ccc(CCCC(=O)NCC(=O)N/N=C/c2cc(Cl)ccc2OC)cc1,82.8*,1.6,x,x,x,55.4*,59.1*,53.3*
C[C@@H](CO)NC(=O)c1[nH]cnc1C(=O)Nc1ccc(CNC(=O)OC(C)(C)C)cc1,5.0,x,x,x,x,x,x,x
Cc1cccc(NC(=O)c2ccc(N3CCCCC3)c([N+](=O)[O-])c2)n1,97.8*,8.3,-8.1,-4.4,7.7,24.5,x,x
Cc1ccc(-c2c(C(=O)N/N=C/c3ccsc3)nnn2-c2nonc2N)cc1,82.2*,0.6,x,x,x,54.1*,46.0,47.1
O=C(COc1ccc2cc(-c3ccccc3)c(=O)oc2c1)NCC1CCC(C(=O)O)CC1 (stereo not drawn),-7.5,-0.2,x,x,x,x,x,x
COCCNC(=S)Nc1ccc(N2CCOCC2)c(S(=O)(=O)Nc2ccc(Cl)cc2)c1,91.7*,x,x,x,x,70.0*,-36.8,-6.5
CCOC(=O)c1cc(-c2ccccc2)sc1NC(=O)C(C)C,14.9,-11.9,-3.0,17.5,0.7,x,x,x
COc1cccc(CSc2nc3ccccc3[nH]2)c1,19.0,4.2,-1.8,-19.9,15.7,x,x,x
CC1=C(C(=O)OCc2ccc3c(c2)OCO3)C(c2ccccc2)NC(=O)N1 (stereo not drawn),-8.1,-6.1,-12.2,-0.4,27.9,x,x,x
O=S1(=O)c2ccc(Br)cc2N2CCC[C@@H]2CN1C1CC1,-4.1,4.7,x,x,x,x,x,x
Cc1cccc(CNC(=O)c2ccc3c(c2)N(C)CCS3)c1,70.8*,-5.7,x,x,x,-20.2,x,x
COc1ccc(-c2ccc(-c3cc(=O)oc4c(C(C)C)ccc(C)c34)cc2)cc1,15.9,-1.8,x,x,x,x,x,x
Cc1cccc(NC(=O)c2sc3nc(-c4ccccc4)cn3c2C)n1,61.0*,-7.0,-23.9,-53.4,9.5,10.9,x,x
Cc1ccc(N(CC(=O)NCCSc2nc3ccccc3s2)S(=O)(=O)c2ccccc2)c(C)c1,17.1,-2.5,9.9,-16.8,23.4,x,x,x
Clc1ccc(-c2cn3cc(Cl)ccc3n2)cc1,72.2*,0.1,x,x,x,33.8,x,x
CCOc1ccccc1NC(=O)CCCNC(=O)Cn1cnc2sc(C)c(C)c2c1=O,66.6*,-4.1,x,x,x,44.6,x,x
Cc1ccc(Cc2c(-c3ccc(Br)cc3)nc3ccc(Br)cn23)cc1,67.4*,x,x,x,x,-8.8,x,x
CSCCC(NC(=O)c1ccccc1Cl)C(=O)Nc1cccc(S(=O)(=O)N2CCCC2)c1 (stereo not drawn),5.9,-2.7,x,x,x,x,x,x
COc1ccc(/C=C2\C(=O)NC(=O)c3ccccc32)cc1OC,69.1*,17.9,x,x,x,41.7,x,x
COc1ccc(N(CC(=O)NCC2CCCO2)S(=O)(=O)c2ccccc2)cc1OC (stereo not drawn),3.4,-9.3,x,x,x,x,x,x
CCc1c(C)nc2ccc(Br)cc2c1SCCC#N,21.3,-12.2,-8.3,6.4,13.6,x,x,x
NC(=O)CN1CCOCCOCCN(CC(N)=O)CCOCCOCC1,-16.4,1.5,3.3,5.3,2.4,x,x,x
O=C(CCC(=O)OCC(=O)c1ccc([N+](=O)[O-])cc1)Nc1ccccc1Cl,68.0*,-6.9,x,x,x,54.0*,2.4,-2.9
Cc1ccc(C2NC(=S)NC3=C2C(=O)CC(C)(C)C3)cc1 (stereo not drawn),8.8,-3.5,-21.2,14.3,-4.7,x,x,x
O=S1(=O)c2ccc(Br)cc2N2CCC[C@@H]2CN1Cc1ccc(Cl)cc1,62.9*,-1.1,x,x,x,7.2,x,x
SMILES,PfGluPho inh,HKDC1 inh,TbHK1 inh,G6PDH CS,Diaph inh CS,PfG6PD confirm,Diaphorase 10uM,Diaph ctr 30uM
CC(=O)Nc1ccc(NC(=O)CCC(=O)NCCO)cc1,8.5,-8.4,34.6,3.7,8.0,x,x,x
Cc1ccc(C(=O)/C=C/N(C)C)o1,0.3,-5.6,-33.4,5.1,10.3,x,x,x
CC(=O)CSc1ccc(-c2nc3cc(C)c(C)cc3[nH]2)cn1,66.9*,-3.8,-41.7,5.5,x,19.8,x,x
Cc1nc(NC(=O)c2ccccc2)sc1Cc1ccc2c(c1)OCO2,19.1,15.9,-9.0,-9.5,-0.4,x,x,x
O=C(O)c1ccc2cccc(O)c2n1,65.8*,13.4,-7.5,x,x,31.9,x,x
CNCc1ccccc1Sc1ccc(O)c(O)c1,97.9*,11.1,18.1,50.5*,63.2*,94.9*,72.5*,61.1*
O=c1c2ccccc2cnn1CCOc1cccc(Br)c1,-6.2,-2.0,x,x,x,x,x,x
CCN(c1ccccc1)S(=O)(=O)c1ccc(C(=O)NC2CCN(Cc3ccccc3)CC2)cc1,19.6,-6.3,x,x,x,x,x,x
C(=N\C(/N=C/c1ccco1)c1ccco1)/c1ccco1,11.9,4.7,-4.6,6.2,31.9,x,x,x
COc1ccccc1Cn1c(/C=C/c2ccccc2)nc2ccccc21,67.0*,3.0,-12.2,0.5,10.3,2.8,x,x
S=C(c1ccc(-c2ccccc2Cl)o1)N1CCOCC1,61.6*,-7.3,-5.6,1.7,24.3,41.7,x,x
COc1ccc(NS(=O)(=O)c2ccc(NS(=O)(=O)c3cccs3)cc2)cc1,-15.0,3.8,x,x,x,x,x,x
CCn1cc(C(=O)N[C@H](C(=O)NCCCn2ccnc2)C(C)C)c(=O)c2cc3c(cc21)OCO3,1.2,-1.1,x,x,x,x,x,x
O=C(COc1ccc([N+](=O)[O-])cc1)NNC(=O)C1COc2ccccc2O1 (stereo not drawn),-15.0,x,x,x,x,x,x,x
O=C(COC(=O)c1cnccn1)c1ccc([N+](=O)[O-])cc1,78.8*,-4.2,-7.8,x,x,67.5*,7.2,-17.4
COc1ccccc1CN(Cc1nc2ccccc2c(=O)[nH]1)S(=O)(=O)c1ccc2ccccc2c1,59.5*,-3.2,1.5,-4.9,19.8,3.8,x,x
CC(=O)Nc1ccc(S(=O)(=O)NNc2cccc(C)c2)cc1,76.2*,-2.2,x,x,x,45.1*,-10.1,4.3
O=[N+]([O-])c1ccc(Sc2cccc3cccnc23)cc1,113.7*,13.9,-24.4,1.1,11.3,83.1*,77.1*,72.5*
CCOc1ccc(N(CC(=O)N/N=C/c2cc([N+](=O)[O-])ccc2Cl)S(C)(=O)=O)cc1,86.7*,9.1,-9.1,-3.5,8.4,59.9*,71.7*,46.0
Cc1ccccc1OCC(=O)NCC(=O)OCC(=O)c1ccc([N+](=O)[O-])cc1,70.0*,-1.2,x,x,x,51.9*,-6.8,-22.3
O=C1C=CC(=O)N1c1ccc(O)cc1,22.1,-2.6,1.2,x,x,x,x,x

# Compound activity deposited in PubChem BioAssay by several laboratories.
